The values below come from paper PMC6740333 (Bioconjugate chemistry, 2018).

Where two headings read alike, the source gives them in different places.

Data set [1] is described as follows: Dispersion stability of surfactant-stabilized GNRs at high ionic strength. Conditions: 1 M NaCl. In kind it is physicochemical. The method in brief:
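Citrate-stabilized gold nanorods were centrifuged and redispersed twice in 0.1 M NaCl containing millimolar zwitterionic sulfobetaine surfactant. Ionic strength was then raised with brine to 0.5 or 1.0 M. Dispersion stability was followed as retention of optical density, measured by absorbance spectrophotometry, after one day and one week.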

Another data set has as its system MDCK cells. Briefly: Cell viability assay. Format: cell-based, canine. Conditions: read-out: Cell viability IC50, MTT, mean of triplicate. The gist of the method: (§1)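 HepaRG, MDCK (canine kidney) or LLC-PK1 (pig kidney) cells were grown at 37°C, 5% CO2 in RPMI 1640 with 10% FBS, 1% glutamine and 1% penicillin–streptomycin. Cells were exposed for 24 h at 37°C to serial dilutions of sulfobetaine surfactant in medium (final-volume concentrations). MTT (0.5%) was added for 4 h, formazan was dissolved in DMSO 16 h in the dark, and A590 was read against medium-only controls. Triplicate.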

A further data set has as its system HepaRG cells. Put plainly: Cell viability assay. Format: cell-based, human. The gist of the method:
as §1

The next data set has as its system LLC-PK1 cells. Briefly: Cell viability assay. In kind it is cell-based, pig. Conditions: read-out: Cell viability IC50; LLC-PK1, MTT, mean of triplicate. The method in brief: as §1
Another data set deals with SKOV-3 cells. Put plainly: Cell viability assay. In kind it is cell-based. Conditions: Homo sapiens, SK-OV-3, 24 h, read-out: Cell viability IC50. The gist of the method:
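SKOV-3 cells in folate-free RPMI 1640 (10% FBS, 1% penicillin–streptomycin) were seeded at 5,000 cells/100 μL and preincubated 24 h at 37°C, 5% CO2. Serial dilutions in medium (final-volume concentrations) were added for 24 h at 37°C. MTT (0.5%) was then added for 4 h, followed by DMSO solubilization 16 h at 25°C in the dark. A590 was normalized to medium-only cells. Triplicate.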

[2] abbreviates: read-out: Cell viability IC50, MTT, mean of triplicate.

What is called IC50 is the point on the concentration scale where inhibition reaches its midpoint. Take `CCCCCCCCCCCCCCCCCC[N+](C)(C)CCCS(=O)(=O)[O-]` [C18-SB, 3-(N,N-dimethyloctadecylammonio)sulfopropyl betaine]: the “retention of optical density of stabilized GNRs” value (shortened to “retention”) in data set [1] (after one day) is “over 90%”; in data set [1] (after one week), 80%. In addition, the half-inhibitory concentration (IC50) amounted to 56 µM with MDCK cells and 52 µM with HepaRG cells (setting [2]).
With `CCCCCCCC/C=C\CCCCCCCC[N+](C)(C)CCCS(=O)(=O)[O-]` [OSB, oleylsulfobetaine], the IC50 turned out to be 62 µM with LLC-PK1 cells, 42 µM in the data set with MDCK cells and 32 µM in the data set on HepaRG cells (setting [2]). Besides, the “retention” value in data set [1] (after one day) is recorded as “over 90%”; in data set [1] (after one week), 80%.
As for `CCCCCCCCCCCCCCCC(=O)NCCC[N+](C)(C)CCCS(=O)(=O)[O-]` [ASB-16], the “retention” value in data set [1] (after one day) was “over 90%”; in data set [1] (after one week), 80%. Moreover, the IC50 with MDCK cells was 81 µM; in the data set with HepaRG cells (setting [2]) it was 58 µM.
In the case of `CCCCCCCCCCCCCCCC[N+](C)(C)C` [CTAB, cetyltrimethylammonium bromide], the half-maximal inhibitory concentration (IC50) came to 8 µM with SKOV-3 cells and 8 µM with HepaRG cells (Homo sapiens, read-out: Cell viability IC50).
As to `CCCCCCCCCCCCCC(=O)NCCC[N+](C)(C)CCCS(=O)(=O)[O-]` [ASB-14], the figures for the “retention” value in data set [1] (after one day) and in data set [1] (after one week) were “over 90%” and 80%, respectively. In addition, the figures for the half-inhibitory concentration (IC50) in the data set on MDCK cells and with HepaRG cells (setting [2]) were 120 µM and 105 µM, respectively.
